Experimental data of several laboratories.
Compare with care: the assays were run in different laboratories.
MAL12: Alpha-glucosidase MAL12 (MAL12, Saccharomyces cerevisiae S288c, UniProt P53341)

| SMILES | target | observed | action | technique | setting | IC50 [µM] |
| --- | --- | --- | --- | --- | --- | --- |
| COc1cc(C(c2c(O)c3ccccc3oc2=O)c2c(O)c3ccccc3oc2=O)ccc1OCc1cn(CC(=O)Nc2ccc([N+](=O)[O-])cc2)nn1 | MAL12 | enzyme activity | inhibitor | absorbance |  | 12.2 |
| C[C@@H]1O[C@@H](O[C@H]2[C@H](O)[C@@H](O)[C@H](OC[C@H]3O[C@@H](OC(=O)[C@]45CCC(C)(C)C[C@H]4C4=CC[C@@H]6[C@@]7(C)CC[C@H](O[C@@H]8OC[C@H](O)[C@H](O)[C@H]8O)[C@@](C)(CO)[C@@H]7CC[C@@]6(C)[C@]4(C)CC5)[C@H](O)[C@@H](O)[C@@H]3O)O[C@@H]2CO)[C@H](O)[C@H](O)[C@H]1O | MAL12 | enzyme activity | inhibitor |  |  | 1.65 |
| Cc1ccc2oc(=O)cc(NCCO)c2c1 | Alpha-1A adrenergic receptor (ADRA1A, Homo sapiens, UniProt P35348, I178V/M292L) | calcium signal | antagonist |  |  | 324 |
| COc1cc(C(c2c(O)c3ccccc3oc2=O)c2c(O)c3ccccc3oc2=O)ccc1OCc1cn(CC(=O)Nc2ccc(C)cc2C)nn1 | MAL12 | enzyme activity | inhibitor | absorbance |  | 20.2 |
| Cc1ccc2[nH]c(=O)c(CNC3CCCCC3)cc2c1 | Alpha-1A adrenergic receptor (ADRA1A, Homo sapiens, UniProt P35348, M292L) | calcium signal | antagonist |  |  | 11 |
| C[C@@H]1O[C@@H](O[C@H]2[C@H](O[C@H]3CC[C@]4(C)[C@H]5CC=C6[C@@H]7CC(C)(C)CC[C@]7(C(=O)O[C@@H]7O[C@H](CO[C@@H]8O[C@H](CO)[C@@H](O[C@@H]9O[C@@H](C)[C@H](O)[C@@H](O)[C@H]9O)[C@H](O)[C@H]8O)[C@@H](O)[C@H](O)[C@H]7O)CC[C@@]6(C)[C@]5(C)CC[C@H]4C3(C)C)OC[C@H](O)[C@@H]2O)[C@H](O)[C@H](O)[C@H]1O | MAL12 | enzyme activity | inhibitor |  |  | 0.47 |
| Cc1ccccc1NC(=O)Cn1cc(CSc2nc3ccccc3cc2/C=N/NC(N)=S)nn1 | MAL12 | enzyme activity | inhibitor |  |  | 354 |
| COc1cc(C(c2c(O)c3ccccc3oc2=O)c2c(O)c3ccccc3oc2=O)ccc1OCc1cn(CC(=O)Nc2cccc([N+](=O)[O-])c2)nn1 | MAL12 | enzyme activity | inhibitor | absorbance |  | 16.3 |
| C[C@@H]1O[C@@H](O[C@H]2[C@H](O)[C@@H](O)[C@H](OC[C@H]3O[C@@H](OC(=O)[C@]45CCC(C)(C)C[C@H]4C4=CC[C@@H]6[C@@]7(C)CC[C@H](O[C@@H]8OC[C@H](O)[C@H](O)[C@H]8O[C@@H]8O[C@H](CO)[C@@H](O)[C@H](O)[C@H]8O)C(C)(C)[C@@H]7CC[C@@]6(C)[C@]4(C)CC5)[C@H](O)[C@@H](O)[C@@H]3O)O[C@@H]2CO)[C@H](O)[C@H](O)[C@H]1O | MAL12 | enzyme activity | inhibitor |  |  | 0.61 |
| CC(C)C[C@H](NC(=O)[C@H](Cc1ccccc1)NC(=O)OCc1ccccc1)C(=O)C=O | Cathepsin S (CTSS, Homo sapiens, UniProt P25774) | enzyme activity | inhibitor | fluorescence |  | 0.15 |
| Cc1cccc(C)c1NC(=O)Cn1cc(CSc2nc3ccccc3cc2/C=N/NC(N)=S)nn1 | MAL12 | enzyme activity | inhibitor |  |  | 150 |
| COc1ccc(NC(=O)Cn2cc(COc3ccc(C(c4c(O)c5ccccc5oc4=O)c4c(O)c5ccccc5oc4=O)cc3OC)nn2)c(OC)c1 | MAL12 | enzyme activity | inhibitor | absorbance |  | 52 |
| Cc1cccc(NC(=O)Cn2cc(CSc3nc4ccccc4cc3/C=N/NC(N)=S)nn2)c1C | MAL12 | enzyme activity | inhibitor |  |  | 247 |
| COc1cc(C(c2c(O)c3ccccc3oc2=O)c2c(O)c3ccccc3oc2=O)ccc1OCc1cn(CC(=O)Nc2ccccc2F)nn1 | MAL12 | enzyme activity | inhibitor | absorbance |  | 61.4 |
| NC(=S)N/N=C/c1cc2ccccc2nc1SCc1cn(CC(=O)Nc2ccc(Br)cc2)nn1 | MAL12 | enzyme activity | inhibitor |  |  | 434 |
| C=C1CC[C@]2(C(=O)O[C@@H]3O[C@H](CO[C@@H]4O[C@H](CO)[C@@H](O[C@@H]5O[C@@H](C)[C@H](O)[C@@H](O)[C@H]5O)[C@H](O)[C@H]4O)[C@@H](O)[C@H](O)[C@H]3O)CC[C@]3(C)C(=CC[C@@H]4[C@@]5(C)CC[C@H](O[C@@H]6OC[C@H](O)[C@H](O)[C@H]6O[C@@H]6O[C@@H](C)[C@H](O)[C@@H](O)[C@H]6O)C(C)(C)[C@@H]5CC[C@]43C)[C@@H]2C1 | MAL12 | enzyme activity | inhibitor |  |  | 0.74 |
| COc1ccc(NC(=O)Cn2cc(CSc3nc4ccccc4cc3/C=N/NC(N)=S)nn2)cc1 | MAL12 | enzyme activity | inhibitor |  |  | 192 |
| C[C@@H]1O[C@@H](O[C@H]2[C@H](O[C@H]3CC[C@@]4(C)[C@@H](CC[C@]5(C)[C@@H]4CC=C4[C@@H]6CC(C)(C)CC[C@]6(C(=O)O)CC[C@]45C)[C@]3(C)CO)OC[C@H](O)[C@@H]2O)[C@H](O)[C@H](O)[C@H]1O | MAL12 | enzyme activity | inhibitor |  |  | 0.6 |
| NC(=S)N/N=C/c1cc2ccccc2nc1SCc1cn(CC(=O)Nc2ccc(O)cc2)nn1 | MAL12 | enzyme activity | inhibitor |  |  | 311 |
| Cn1c(=O)c2c(ncn2C)n(C)c1=O | Solute carrier family 22 member 6 (SLC22A6, Homo sapiens, UniProt Q4U2R8) | transporter uptake | inhibitor | radiometric | oocytes | 155 |
